Tb hexokinase: T. brucei hexokinase 1 inhibition; recombinant TbHK1, G6PDH-coupled NADH A340; inhibition, % at 10 µM; hit rate 0.11% among 220,000;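 active = inhibition of 50% or more in the single-dose primary screen; inactive = inhibition below 50%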
Ins promoter up: MIN6 insulin promoter up-regulation; MIN6 insulin promoter-GFP reporter, high-content imaging; hits give high values; z-score at 5 µM; hit rate 0.3% among 190,000;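 active = z-score above 3 at 5 µM with at least 500 cells counted in the well; inconclusive = wells under 500 cells, flagged as cytotoxic or low count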
bCat nuc transl: alters nuclear translocation of beta-catenin in HeLa cells; immunofluorescence imaging; nuclear translocation activity, % at 5 µM; hit rate 0.3% among 190,000;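 active = nuclear translocation activity above 50% at 5 µM, with a well cell count of 50 or more; inconclusive = wells under 50 cells across six images, flagged as toxic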;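 note: per-cell ratio of nuclear to cytoplasmic median beta-catenin stain intensity; plate controls were DMSO negative control for no effect and GSK-3 inhibitor IX positive control for full effect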
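Test system: human HeLa cells, native beta-catenin. Compound dosing: 5 µM primary single dose, 0.1% DMSO, 0.02–20 µM confirmation series. Incubation: compound exposure 24 h at 37°C. Detection: beta-catenin immunostaining with DAPI counterstain, 20x imaging, 6 fields/well. Read-out basis: Nuclear/cytoplasmic beta-catenin signal ratio, % activation.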
MT stabilizer: microtubule stabilization, imaging screen; HeLa tubulin immunostaining HCS, 24 h; share of cells brighter than vehicle mean+2SD; % tubulin-high responders, % at 10 µM; hit rate 0.83% among 200,000;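 active = plate Z-score above 3 for both tubulin-high and condensed-nucleus cell shares, with cell loss under 80%, at 10 µM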;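 note: anti alpha tubulin signal scored within the nucleus-defined area of each cell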
Autophagy mod: autophagy modulation, high-content screen | calls only at 10 µM (by protocol) | hit rate 0.98% among 190,000 | AID 463193 | MEF GFP-LC3 puncta imaging; test concentration mostly 10 µM;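 active = percentage of spot-positive cells more than 3 SD above its plate mean, without a fluorescence outlier flag or 80% toxicity; inconclusive = no clear call, values can overlap the other calls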;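 note: spot-positive cell cutoff set from DMSO-treated cells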
Numbers without * were called inactive; i = inactive; ? = inconclusive; / = not tested or not shown; + = active, no number; ! = a repeat was not active. An excerpt weighted towards active compounds, which were near 1.9% of everything screened.

SMILES	Tb hexokinase	Ins promoter up	bCat nuc transl	MT stabilizer	Autophagy mod
O=c1oc(-c2cccs2)nc2sc3c(c12)CCCC3	-14	0.56	/	2	i
COc1ccc(NS(=O)(=O)c2cc(NC(=O)c3nc4nc(C)cc(C)n4n3)ccc2C)cc1	-5	1	-4	9	+
Cc1c(/C=N\NC(=O)C2COc3ccccc3O2)c2ccccc2n1C (configuration not stated)	-30	0.08	58*	6	i
O=c1[nH]c(/C=C2\C=Nc3ccccc32)c(O)n1Cc1ccccc1F	-3	1.1	1	2	+
C=CCNC(=O)/C(C#N)=C\c1cc(Cl)c(O)c(OCC)c1	-3	-0.28	6	4	i
COc1ccc(N/C=C/C(=O)c2sc(-c3ccccc3)nc2C)cc1	-5	/	/	52*	i
Cc1ccc(S(=O)(=O)N2CCN=C2c2ccccc2)cc1C	11	/	0	3	i
Cc1onc(-c2ccccc2)c1C(=O)Nc1sc2c(c1C#N)CCC2	-4	-0.06	1	20*	i
O=C(O)c1ccc(N/N=C/c2cc3cc4c(cc3nc2Cl)OCCO4)cc1	-42	-1.4	-1	/	/
CCOC(=O)c1[nH]c(C)c(C(=O)N2CCc3ccccc32)c1C	5	-1	83*	29*	i
CC(C)OP(=O)(OC(C)C)C(Nc1ccccc1)c1cccnc1 (configuration not stated)	0	-0.1	0	/	/
CCN1C(=O)[C@@H]2C(C(=O)c3cnccn3)=NN[C@@H]2C1=O	-27	-0.44	0	/	/
CCN(CC)CCNC(=O)C(=O)NCC1OCCN1S(=O)(=O)c1ccc2c(c1)OCCO2 (configuration not stated)	-4	-0.41	0	4	i
NC(=S)N/N=C\c1c(OCc2ccccc2Cl)ccc2ccccc12	-17	-2	2	2	i
C/C(=N\NC(=O)c1cccc(F)c1)c1ccc(Br)s1	1	-0.52	22	34*	i
CN(C)/C=N/C1=C(C#N)C(c2cccs2)c2ccc3ccccc3c2O1 (configuration not stated)	-9	0.21	-6	16*	i
O=C1CCC(=O)N1CCSC(=S)N1CCSCC1	-4	0.19	-1	/	/
CC(=O)c1sc2nc(-c3cccs3)cc(C(F)(F)F)c2c1N	-15	/	5	5	+
N#Cc1ccc(OCC(=O)N/N=C(\CCC(=O)O)c2cccs2)cc1	-6	0.71	0	2	i
Nc1nc(SCC(=O)Nc2ccc3c(c2)OCO3)n[nH]1	2	0.07	-2	6	i
Cc1coc(NC(=O)CSc2nc(-c3ccc(Cl)cc3)cc(C(F)(F)F)c2C#N)n1	0	0.72	-2	2	i
CCCN1C(=O)/C(=C/c2c(NCCCOCC)nc3c(C)cccn3c2=O)SC1=S	9	5.7*	-4	10	+
COc1ccc(N2CCN(C(=O)CSc3nnc(-c4ccco4)n3C)CC2)cc1	8	0.08	2	3	i
c1ccc(CN2CCN(c3nc(N4CCOCC4)c4ccccc4n3)CC2)cc1	-6	/	/	4	+
CCOC(=O)c1c(C)[nH]c(C(=O)N/N=C/c2cccc(OC)c2)c1C	-4	0	0	20*	i
SMILES	Tb hexokinase	Ins promoter up	bCat nuc transl	MT stabilizer	Autophagy mod
Clc1ccc(C2=C3CCCCn4c(-c5ccccc5)c[n+](c43)C2)cc1	-20	/	/	3	+
COc1ccc(C(NC(=O)C(C)C)c2c(O)ccc3ccccc23)cc1 (configuration not stated)	-5	-0.19	0	13*	i
CCOC(=O)C1=C(CC)Nc2ccccc2N/C1=N\S(=O)(=O)c1cc(Br)ccc1Br	-3	-1	/	5	i
COc1ccc(OCCCn2cc(/C=C3/C(=N)N4C=C(C)SC4=NC3=O)c3ccccc32)cc1	15	0.44	-2	6	+
O=c1oc2ccccc2cc1-c1csc(Nc2nc3c(F)cccc3s2)n1	-7	-0.61	1	3	+
CCN(CC)C(=O)c1[nH]cnc1C(=O)N[C@@H](C)C(=O)OC(C)(C)C	-6	0.27	-1	1	i
CC(C)C12CN3CC(C(C)C)(CN(C1)C3c1ccc([N+](=O)[O-])o1)C2=O (configuration not stated)	-24	-1.1	0	/	/
CCc1cc2c(N=Nc3c(O)[nH]c4ccccc34)ncnc2s1	-7	-0.82	3	6	+
Cc1nc2ccc(C(=O)N3c4ccccc4CC3C)cc2s1 (configuration not stated)	-3	0.32	6	19*	i
CCOC(=O)c1noc(C)c1C(=O)Nc1nc(C)cc(C)n1	4	-0.23	2	2	i
CCOc1ccc2c(c1)-c1c(ssc1=S)C(C)(C)N2C(=O)c1ccco1	-13	0.11	68*	13	i
Cc1cccc2cc(CNC3CCCC3)c(Cl)nc12	3	/	2	1	i
S=c1[nH]c(-c2ccccc2)cn1/N=C/c1ccccc1Br	-5	-0.3	-3	4	i
C=CCn1c(SCc2ccccc2Cl)nnc1-c1sc2nc(C)cc(C)c2c1N	-7	-0.4	1	/	/
CC(C)(C)c1ccccc1NC(=O)c1c(O)c2cccc3c2n(c1=O)CC3	-2	-0.45	3	3	i
COc1ccc(C(=O)n2c(-c3ccco3)nc3ccccc32)cc1	-7	0.61	75*	24*	i
CC1CCC(C(C)C)C(OC(=O)Cn2c(-c3ccc(Br)cc3)[n+](C)c3ccccc32)C1 (configuration not stated)	29	-1.9	-4	3	+!
O=C(OCC(=O)N1CCN(C(=O)c2ccco2)CC1)c1ccccc1OCc1ccccc1	-2	12*	-7	2	i
CN(C)C(=O)COc1ccc(Oc2ccccc2)cc1	-1	1.7	0	4	i
CCOC(=O)CSc1nc(=O)n2cccc(C)c2n1	-22	0.32	0	2	+
O=C(O)CC1NC(=O)N(C2CCCCC2)C1=O (configuration not stated)	1	-0.31	0	2	i
Cc1ccccc1C(=O)c1cccn1CC(=O)NCCC1=CCCCC1	-1	0.16	-1	2	i
COc1ccc(OC)c(C2=NOC(C(=O)NCCN3CCOCC3)C2)c1 (configuration not stated)	-5	0.15	-1	2	i
Cc1ccc([N+](=O)[O-])cc1S(=O)(=O)N1CCNCC1	-1	-0.34	-2	4	i
CC(/C=C/c1ccccc1)=N/NC(=O)Cn1nnc(N)n1	-21	/	-1	/	/
COc1ccc2[nH]c3c(c2c1)CCNC3C1CC=C(C)CC1 (configuration not stated)	10	0.05	51*	9.3*	+
COc1cc(C(=O)Nc2nnc(C)s2)c([N+](=O)[O-])cc1OC	-23	0.28	-2	/	/
